Source: PubChem BioAssay (several laboratories)
NR2E3 ag-1 = NR2E3 agonists in two-hybrid cells, primary screen, cell-based, luminescence, CHO-S, Gal4-NCOR/VP16-NR2E3; luciferase; actives 0.35% (n = 360,000); inhibition of corepressor binding, % at 3.98 µM; Photoreceptor-specific nuclear receptor (Homo sapiens), Q9Y5X4;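 active means inhibition above the mean of all tested compounds plus 3 SD, cut at about 70% in these data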;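 further: 0% = DMSO with NR2E3 transfected cells and 100% = cells lacking NR2E3 construct; higher means lower luciferase signal from less NR2E3 corepressor binding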
PG9 Ab binder = binders of HIV-1 gp120 antibody PG9, primary screen, biochemical, TR-FRET; HIV-1 gp120 / PG9 antibody interaction; AID 624416, 2012; TR-FRET gp120-PG9 antibody binding; inhibition, % at 6.7 µM; actives 0.43% (n = 360,000); in the data active means inhibition above about 8.5%
Rev-erbA mod = modulators of Rev-erb alpha DNA binding, primary screen, biochemical, FITC-DNA, fluorescence polarization, uHTS. Rev-erbα–FITC-DNA binding, 90 min. activity, % at 10 µM. actives 0.79% (n = 370,000). Nuclear receptor subfamily 1 group D member 1 (Homo sapiens), P20393;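 active means activity above about 14%, limit read from the data; passing the limit was not always enough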;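 further: 0% = DMSO wells with 35 nM protein and 100% = DMSO wells with 750 nM protein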
Target sequence (P20393 whole entry, looked up): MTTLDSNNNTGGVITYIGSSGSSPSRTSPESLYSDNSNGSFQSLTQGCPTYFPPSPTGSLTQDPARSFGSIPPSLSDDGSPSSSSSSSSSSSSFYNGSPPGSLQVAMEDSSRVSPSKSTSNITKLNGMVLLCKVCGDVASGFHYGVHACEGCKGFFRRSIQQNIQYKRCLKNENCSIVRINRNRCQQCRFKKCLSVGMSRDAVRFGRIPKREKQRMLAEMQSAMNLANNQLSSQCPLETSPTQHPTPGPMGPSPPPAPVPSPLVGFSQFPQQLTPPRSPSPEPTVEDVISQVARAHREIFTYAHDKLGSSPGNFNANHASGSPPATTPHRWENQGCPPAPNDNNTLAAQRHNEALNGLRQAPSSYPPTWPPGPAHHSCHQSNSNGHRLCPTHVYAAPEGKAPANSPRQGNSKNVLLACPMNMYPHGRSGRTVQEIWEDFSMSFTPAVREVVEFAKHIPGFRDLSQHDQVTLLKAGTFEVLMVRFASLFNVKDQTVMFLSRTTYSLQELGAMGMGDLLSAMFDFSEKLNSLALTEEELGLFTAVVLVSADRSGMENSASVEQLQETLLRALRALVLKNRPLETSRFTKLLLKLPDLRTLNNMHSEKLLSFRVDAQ
NR2E3 ag-2 = inhibitors of NR2E3-RetCOR corepressor binding, primary screen, NR2E3 agonist project, biochemical, TR-FRET, GST-NR2E3, biotin-RetCOR; Photoreceptor-specific nuclear receptor (Homo sapiens), Q9Y5X4; 1536-well; inhibition of corepressor binding, % at 4.78 µM; actives 0.12% (n = 320,000); AID 2300, 2010;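 active means percent inhibition above the cutoff of mean plus 3 SD of all tested compounds, set per screening campaign, cut at about 20% in these data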;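 further: 0% = DMSO wells and 100% = biotin wells as full block of FRET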
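Format: 1536-well format; test system: GST-NR2E3 and biotin-RetCOR proteins; read-out basis: percent inhibition of TR-FRET ratio; timing: 5 h incubation at 4 °C; detection: time-resolved FRET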
NR2E3 ag confirm = NR2E3 agonist confirmation in cells, cell-based, luminescence, CHO-S two-hybrid; shares compounds with NR2E3 ag-1; AID 624378, 2012; inhibition, % at 3.98 µM; CHO-S mammalian two-hybrid NR2E3-NCOR, luciferase luminescence; actives 51% (n = 2,300);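 active means average inhibition above a cutoff equal to the mean inhibition of all tested compounds plus one SD, cut at about 70% in these data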;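 further: 0% = DMSO in NR2E3 cells and 100% = DMSO in cells lacking NR2E3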
VP16 counter = GAL4-VP16 reporter modulators, confirmation, counter-screen for NR2E3 agonist project, cell-based, luminescence, CHO-S, high throughput | shares compounds with NR2E3 ag-1 | CHO-S GAL4-VP16 luciferase reporter | inhibition, % at 3.98 µM | actives 29% (n = 2,300) | AID 624379, 2012;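 active means mean inhibition above a cutoff equal to the average over all tested compounds plus one standard deviation, cut at about 70% in these data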;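 further: luciferase from a UAS reporter driven by GAL4-VP16 transactivation; 0% = DMSO with VP16-transfected cells and 100% = DMSO with cells lacking VP16; higher means less reporter light so more repression of VP16 activity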
PG9 bind confirm = binders of anti-gp120 antibody PG9, confirmation, biochemical, TR-FRET. shares compounds with PG9 Ab binder. TR-FRET PG9 antibody binding. inhibition, % at 6.7 µM. actives 90% (n = 1,500); in the data active means inhibition above about 9%
PGV04 Ab binding = binders of control antibody PGV04, counter-screen for PG9 antibody binder project, biochemical, TR-FRET, distinct HIV envelope site | shares compounds with PG9 Ab binder | TR-FRET PGV04 antibody-gp120 binding | inhibition, % at 6.7 µM | actives 95% (n = 1,500) | AID 651604, 2012; in the data active means inhibition above about 9.5%
PG9 binder DR = small-molecule binders of antibody PG9, dose response, biochemical, TR-FRET, HIV-1 gp120 antibody; shares compounds with PG9 Ab binder; TR-FRET PG9 antibody-gp120 binding inhibition; IC50, µM; 95 tested, under 10 active; AID 651848, 2012; in the data active means IC50 below about 10 µM
PGV04 binding DR = binders of control antibody PGV04, dose response, counter-screen for PG9 antibody binder project, biochemical, TR-FRET, distinct HIV envelope site | shares compounds with PG9 Ab binder | TR-FRET binding to control antibody PGV04 | IC50, µM | actives 20% (n = 95)
PG126 binding DR = binders of control antibody PG126, dose response, counter-screen for PG9 antibody binder project, biochemical, TR-FRET, distinct HIV envelope site. TR-FRET binding to antibody PG126, counterscreen. actives 20% (n = 95). shares compounds with PG9 Ab binder. IC50, µM
NR1D1 mod conf = modulators of Rev-erb alpha DNA binding, confirmation, biochemical, FITC-DNA, fluorescence polarization, single point. shares compounds with Rev-erbA mod. 90 min. activation, % at 25 µM. actives 61% (n = 3,000). AID 1259319, 2017;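 active means activation at or above a set limit, or at least 3 SD above the negative control mean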;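 further: 0% = 35 nM protein with DMSO and 100% = 750 nM protein high control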
RORg counter = modulation of RORgamma DNA binding, dose response, counter-screen for Rev-erb alpha modulator project, biochemical, fluorescence polarization, FITC-DNA | purified RORgamma protein-FITC-DNA binding | actives 8% (n = 910) | IC50, µM | shares compounds with Rev-erbA mod | AID 1259320, 2017;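 active means Compounds whose fitted half-maximal concentration for disrupting protein-DNA binding is below 10 micromolar; the record names Rev-erb in its text, so the target is in doubt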
* = called active by the depositor; i = inactive; . = not tested or not shown. Most compounds without a hit are left out; they make up all but 1.5% or so of the library. Unless noted, no stated cut-off is given here; in the data, active means IC50 below about 9 µM; inactive means the rest.

SMILES	NR2E3 ag-1	PG9 Ab binder	Rev-erbA mod	NR2E3 ag-2	NR2E3 ag confirm	VP16 counter	PG9 bind confirm	PGV04 Ab binding	others
O=C(COC(=O)c1cc(Br)ccc1O)Nc1cccnc1Cl	-28	38*	66*	3	.	.	13*	31*	NR1D1 mod conf=39*;RORg counter=>40
CCCCn1nnnc1C(c1cc2ccccc2o1)N(C)CCc1ccccc1 (stereo not given)	7	0	7	.	.	.	.	.
COc1ccc(Cn2cc(CN3[C@@H](CC(C)C)COc4ccc(Cl)cc4S3(=O)=O)nn2)cc1	.	.	1	.	.	.	.	.
C=CCN(CC=C)S(=O)(=O)c1ccc(C(=O)Nc2nnc(COC)o2)cc1	21	0	0	-1	.	.	.	.
Cc1ccc(NC(=O)CN(C)C(=O)COc2ncnc3ccc(Br)cc23)cc1	-22	21*	21*	0	.	.	9.1*	8	PG9 binder DR=i;PGV04 binding DR=i;PG126 binding DR=i;NR1D1 mod conf=17*
O=C1C(NC(=O)N2c3ccccc3C=Cc3ccccc32)CCCCN1Cc1ccc(Cl)cc1 (stereo not given)	.	.	2	.	.	.	.	.
COc1ccc(C(=O)Nc2nnc(Cc3cccs3)s2)cc1OC	63	33*	46*	12	62	23	45*	75*	NR1D1 mod conf=47*;RORg counter=>40
Clc1ccc(-c2noc(CSc3nnc(-c4ccncc4)n3-c3ccccc3)n2)cc1	64	2	6	4	62	31	.	.
CC(C)c1ccc(NC(=O)CSc2nc(=O)[nH]c3c2CCCC3)cc1	12	0	6	-3	.	.	.	.
CCOC(=O)c1c(C)[nH]c(C(=O)OCC(=O)Nc2ccc(Cl)cn2)c1C	23	3	0	0	.	.	.	.
COc1cccc(NC(=O)CSc2nc3ncc(Br)cc3[nH]2)c1	66	22*	104*	0	80*	33	7	11*	NR1D1 mod conf=101*;RORg counter=i
Cn1c2ccccc2c(=O)c2c(=O)n(Cc3ccccc3)c(-c3ccc(F)cc3)nc21	-4	21*	28*	-2	.	.	28*	39*	NR1D1 mod conf=30*
C=CCN1C(=O)[C@@H](CC(=O)N2CCCCC2)[C@]2(C(=O)OC)CCCCC=C12	.	.	-2	.	.	.	.	.
O=C(CSc1nnnn1-c1ccccc1)Nc1nsc(-c2ccc(Cl)cc2)n1	70	8	26*	-135	98*	38	.	.	NR1D1 mod conf=43*
CCNc1nc(Cl)nc(-c2cn(-c3ccccc3)c3ccccc23)n1	-1	11*	42*	1	.	.	9.0*	9.4*	NR1D1 mod conf=14
COC(=O)c1cccc(N2C(=O)C[C@](Sc3ccc(OC)cc3)(C(=O)N3CCOCC3)[C@H]2c2ccc(OC)cc2)c1	.	.	6	.	.	.	.	.
CCCCCC[C@@H](CN(CCCC)S(C)(=O)=O)c1ccccc1	.	.	-5	.	.	.	.	.
COc1ccc(/C=N/NC(=O)c2ccc(O)cc2O)cc1CSc1ccccn1	-19	0	-4	-2	.	.	.	.
COC(=O)CSc1nc2cc(OC)ccc2cc1C#N	-196	2	7	-2	.	.	.	.
CCCCNC(=O)c1ccc(N2CCOCC2)c(NS(=O)(=O)c2ccc(OC)cc2)c1	-8	-3	3	1	.	.	.	.
CCc1ccc2c(c1)NC(=O)C2(C)Cc1ccccc1 (stereo not given)	-9	-3	-1	.	.	.	.	.
CCCCCC[n+]1ccccc1/C=C/c1ccc(N(C)C)cc1	88*	-11	34*	.	98*	80*	.	.	NR1D1 mod conf=37*;RORg counter=i
COc1cc(OC)cc(-c2oc(=O)c3cc(OC)c(OC)cc3c2C#CCCO)c1	-8	25*	21*	.	.	.	36*	42*	NR1D1 mod conf=-11
Cc1nn(C)c(C)c1CN(Cc1nc(CCC(C)C)no1)C(C)C	86*	0	-2	1	99*	87*	.	.
Cc1ccccc1Nc1nc(N)nc(CSc2nc3ccccc3c(=O)n2C)n1	88*	26*	22	-1	13	32	73*	82*
SMILES	NR2E3 ag-1	PG9 Ab binder	Rev-erbA mod	NR2E3 ag-2	NR2E3 ag confirm	VP16 counter	PG9 bind confirm	PGV04 Ab binding	others
O=S(=O)(NCc1ccncc1)c1ccc(F)c(F)c1	31	-1	0	.	.	.	.	.
N#Cc1c(-c2cccs2)nc(SCc2ccc(Cl)cc2)[nH]c1=O	78*	47*	0	.	97*	69	50*	61*
CCN(CC)c1ccc(-c2nn3c(-c4ccccc4OC)nnc3s2)cc1	57	.	.	1	-38	8	.	.
COc1ccc(CNC(=O)c2ccc(N3CCC4(CC3)CC(c3ccc(Cl)cc3)=NO4)c(NC(=O)c3ccccc3)c2)cc1	-11	-1	3	-4	.	.	.	.
COc1ccc(-c2csc(NC(=O)c3ccccc3NS(=O)(=O)c3ccc(F)c(F)c3)n2)cc1	98*	-1	3	2	101*	91*	.	.
O=S1(=O)c2cccc3cccc(c23)N1Cc1nnc(-c2ccccc2Br)o1	69	-4	3	-6	87*	72*	.	.
CC(=O)N1CCc2c(sc(NC(=O)c3ccc([N+](=O)[O-])o3)c2C#N)C1	61	-3	-8	.	48	28	.	.
Cc1cc(C(=O)CSc2nc3ccccc3c(=O)n2C)c(C)n1Cc1ccc2c(c1)OCO2	69	2	42*	-4	95*	76*	.	.	NR1D1 mod conf=6
OC[C@H]1O[C@H](O[C@]2(CCl)O[C@H](CCl)[C@@H](O)[C@@H]2O)[C@H](O)[C@@H](O)[C@H]1Cl	.	.	9	.	.	.	.	.
c1ccc(-c2cc(CSc3nc4ccccc4[nH]3)on2)cc1	63	0	-3	0	83*	51	.	.
